For data set [1], the system named is activin A-mediated ovarian cell proliferation. Put plainly: Ovary ex vivo culture and BrdU assay. The format is cell-based, mouse. The conditions noted are these: 1 nM activin A, ovaries of 4-day-old CD1 mice, 4 days. In short, it runs like this:
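Ovaries from 4-day-old CD1 mice were cultured on 0.4-µm membrane inserts in DMEM/F12 with 0.03% BSA for 4 days. Treatments: 1 nM activin A with DMSO, 200 µM test compound, 4 nM Fst288 or 8 nM inhibin A. Then 10 µM BrdU for 24 h. Genomic DNA (150 ng, heat-denatured) was dot-blotted, probed with anti-BrdU and HRP secondary, detected by ECL and quantified by densitometry. Three independent experiments; one-way ANOVA with Tukey test.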
Background: Incorporation of labelled thymidine or its analogues reports DNA synthesis.

Data set [2] has as its system activin-stimulated FSH in ovariectomized mice. The data set can be described thus: Serum FSH in ovariectomized mice. The format is in vivo, mouse. To be noted: 15 mg/kg s.c. every 12 h, 4 doses. In outline: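 Ovariectomized 12-week-old CD1 mice received s.c. test compound (15, 30 or 60 mg/kg) or vehicle (TBS or DMSO) twice daily for 2 days (4 doses). Fst288 control: 200 µg/kg, 3 doses. Serum FSH was measured by ELISA (sensitivity 0.35mIU/mL, 450 nm) as % of vehicle mean. 5–7 mice per group, 10 controls; one-way ANOVA with Tukey test.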

Data set [3] addresses T1, activin A/ActRIIA-ECD complex binding to ALK4-ECD-Fc (Homo sapiens, UniProt P08476).
T1 sequence (P08476 311-426): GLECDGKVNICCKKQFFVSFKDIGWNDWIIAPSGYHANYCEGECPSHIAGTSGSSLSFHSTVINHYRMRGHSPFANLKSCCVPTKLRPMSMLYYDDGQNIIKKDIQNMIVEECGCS
Put plainly: Blitz competition binding: activin A/ActRIIA-ECD complex with ALK4-ECD-Fc. The conditions noted are these: 25 µM compound, complex 1.6 µM. In outline: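 ALK4-ECD-Fc (50 ng/mL) was immobilized on a protein A Blitz biosensor for 120 s. Activin A and ActRIIA-ECD were premixed 1:2 molar, final 1.6 µM in PBS. The sensor was dipped into this complex with solvent or test compound (0.4, 1.6, 6.25, 25 µM) for 120 s association, then 120 s dissociation in PBS. Real-time wavelength shift recorded.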

The target in data set [4] is T2, myostatin/ActRIIA-ECD complex binding with ALK4-ECD-Fc (Homo sapiens, UniProt O14793).
T2 sequence (O14793 267-375): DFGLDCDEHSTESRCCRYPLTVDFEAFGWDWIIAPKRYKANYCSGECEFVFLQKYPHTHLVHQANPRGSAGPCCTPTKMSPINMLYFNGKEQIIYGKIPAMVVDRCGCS
The data set can be described thus: Blitz competition binding: myostatin/ActRIIA-ECD complex with ALK4-ECD-Fc. To be noted: 25 µM compound. In outline: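 Myostatin and ActRIIA-ECD were premixed 1:2 molar, final 1.6 µM in PBS. Binding was to ALK4-ECD-Fc immobilized on a protein A Blitz biosensor (50 ng/mL, 120 s). Sensor dipped into complex with solvent or 25 µM test compound; 120 s association, 120 s dissociation in PBS. Wavelength shift recorded.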

In a further data set the test system is ovariectomized mice. The data set can be described thus: Kidney and liver histology and behavior of treated ovariectomized mice. The format is in vivo, mouse. In outline: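 Ovariectomized 12-week-old CD1 mice received s.c. vehicle or 60 mg/kg test compound twice daily for 2 days (4 doses). Kidney and liver were fixed in Modified Davidson's fixative for 5 days at 4 °C, embedded in paraffin and stained with H&E.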

Data set [5] deals with activin A-stimulated FSHβ promoter activation in −338FSHβ-luc LβT2 cells. The data set can be described thus: −338FSHβ-Luc LβT2 cell luciferase assay. The format is cell-based. To be noted: Mus musculus, 6 h, read-out: IC50 for activin A (selectivity test).
The target of data set [6] is T3, activin A binding to ActRIIA-ECD-Fc (Homo sapiens, UniProt P08476).
T3 sequence (P08476 311-426): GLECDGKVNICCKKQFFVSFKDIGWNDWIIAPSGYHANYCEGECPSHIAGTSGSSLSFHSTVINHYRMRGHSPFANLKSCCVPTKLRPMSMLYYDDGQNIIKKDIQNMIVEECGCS
The data set can be described thus: Blitz competition binding: activin A with ActRIIA-ECD-Fc. To be noted: 25 µM compound, activin A 1.6 µM. In short, it runs like this: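 Protein A biosensor (Blitz) loaded with ActRIIA-ECD-Fc, then dipped into activin A (final 1.6 µM) with solvent control or a single 25 µM test compound. Association was 120 s and dissociation 120 s in PBS. Real-time wavelength shift recorded.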

Data set [7] has as its system myostatin signaling in the −338FSHβ-Luc LβT2 cell line. Put plainly: −338FSHβ-Luc LβT2 cell luciferase assay. The format is cell-based, mouse. The conditions noted are these: −338FSHβ-Luc LβT2 luciferase assay. In short, it runs like this: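 Stably transfected −338FSHβ-Luc LβT2 cells (5 × 10^4/well) were treated for 6 h at 37 °C in serum-free, phenol red-free DMEM-F12 with 1% P/S. Treatments: 0.2 nM activin A or 0.2 nM myostatin with DMSO or a test-compound dilution series. Luciferase measured in lysates. Triplicates in three experiments. IC50 from sigmoidal variable-slope fit, reported as means ± SD.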

Entries after “also recorded” stand apart in the source; their conditions may differ.

As to `CC(C)(O)C#Cc1ccc(CN2CCC[C@@H](CCC(=O)N3CCOCC3)C2)s1` [NUCC-474], the “Inhibition of exogenous activin A-mediated ovarian cell proliferation (BrdU)” value (“Inhibition” for short) in data set [1] (200 µM compound) is listed as “only partially inhibited”.
With `CCn1c(-c2cccnc2)nc2cc(NC(=O)COC)cc(C(=O)NCc3ccccc3)c21` [NUCC-555], the “Effect on serum FSH levels compared with control” value in data set [2] was “no significant effect”. In addition, the “Antagonism of activin A/ActRIIA-ECD complex binding with ALK4-ECD-Fc” value in data set [3] was “nearly complete antagonist; also recorded: completely blocked”. Further, the “Blocking of myostatin/ActRIIA complex binding with ALK4” value in data set [4] is on record as “no blocking activity”. In addition, in the data set with ovariectomized mice (60 mg/kg s.c. twice daily, 4 doses, ovariectomized mice), the “Histopathology of the kidney and liver tissue (H&E)” value is “unchanged”. For the same molecule, the Behavior after injection entry in the data set on ovariectomized mice (s.c. injection, ovariectomized mice) was “normal behavior”. For the same molecule, in the data set on ovariectomized mice (treated mice, efficacy studies), the “Adverse effects in efficacy studies” value was “No adverse effects”. For the same molecule, the “Inhibition” value in data set [1] (200 µM compound) is reported as “completely inhibited”. Further, in data set [5], the IC50 was 5.37 ± 4.01 µM. In addition, in data set [6], the “Interference with activin A binding with ActRIIA-ECD-Fc” value is given as “weakly interfere”. Moreover, the “Selectivity, IC50 for activin A versus IC50 for myostatin” value in data set [7] is around 10 fold.

B1: inhibin A: Purified inhibin A, naturally occurring activin antagonist, positive control in ovary culture (protein, UniProt P05111 233-366; P08476 311-426, looked up)
Inhibin alpha chain: STPLMSWPWSPSALRLLQRPPEEPAAHANCHRVALNISFQELGWERWIVYPPSFIFHYCHGGCGLHIPPNLSLPVPGAPPTPAQPYSLLPGAQPCCAALPGTMRPLHVRTTSDGGYSFKYETVPNLLTQHCACI
Inhibin beta A chain: GLECDGKVNICCKKQFFVSFKDIGWNDWIIAPSGYHANYCEGECPSHIAGTSGSSLSFHSTVINHYRMRGHSPFANLKSCCVPTKLRPMSMLYYDDGQNIIKKDIQNMIVEECGCS
For the molecule B1, the “Inhibition” value in data set [1] (8 nM) was “completely inhibited”.

By IC50 is commonly meant the midpoint of a concentration-inhibition curve.

Values taken from article PMC4635973 (Journal of medicinal chemistry, 2015).
